Laboratory results taken from ChEMBL document CHEMBL2380254, “Optimization of tocotrienols as antiproliferative and antimigratory leads” (Eur J Med Chem, 2013).

Legend:
Type in all cases: functional
UACC-257 = assay: Growth inhibition of human UACC257 cells assessed as cell growth at 10 uM after 48 hrs by sulforhodamine B assay; settings: UACC-257, 48 h, read-out: Activity
Summary of the method: (§1)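 Single-dose NCI-60 test at 10 µM. Cells were grown in RPMI 1640 with 5% FBS and 2 mM L-glutamine, preincubated 24 h, with T0 plates TCA-fixed. Exposure was 48 h at 37 °C, 5% CO2. Cells were fixed with cold TCA (final 10%, 4 °C, 60 min), stained with SRB and read at 515 nm. Percent growth was taken relative to T0 and untreated control; negative values denote cell kill.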

SK-MEL-5 = assay: Growth inhibition of human SK-MEL-5 cells assessed as cell growth at 10 uM after 48 hrs by sulforhodamine B assay; settings: SK-MEL-5, 48 h, read-out: Activity
Summary of the method: (§2)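 Single-dose NCI-60 screen: adherent cells in RPMI 1640 with 5% FBS were exposed to 10 µM for 48 h at 37 °C after a 24 h preincubation. They were fixed in situ with cold TCA (10% final), stained with 0.4% SRB in 1% acetic acid, solubilized in 10 mM Tris base, and read at 515 nm. Percent growth was taken relative to time-zero and control plates.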

SK-MEL-28 = assay: Growth inhibition of human SK-MEL-28 cells assessed as cell growth at 10 uM after 48 hrs by sulforhodamine B assay; settings: SK-MEL-28, 48 h, read-out: Activity; summary of the method: as §2
MDA-MB-435 = assay: Growth inhibition of human MDA-MB-435 cells assessed as cell growth at 10 uM after 48 hrs by sulforhodamine B assay; settings: MDA-MB-435, 48 h, read-out: Activity; summary of the method: as §2
SNB-19 = assay: Growth inhibition of human SNB19 cells assessed as cell growth at 10 uM after 48 hrs by sulforhodamine B assay; settings: SNB-19, 48 h, read-out: Activity; summary of the method: as §1
HCT-15 = assay: Growth inhibition of human HCT15 cells assessed as cell growth at 10 uM after 48 hrs by sulforhodamine B assay; settings: HCT-15, 48 h, read-out: Activity
Summary of the method: (§3)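 NCI-60 single-dose screen at 10 µM: cells in RPMI 1640 with 5% FBS, preincubated 24 h, then exposed 48 h at 37 °C. TCA fixation (16% final for suspension cells), SRB staining, absorbance 515 nm. Percent growth relative to time-zero and untreated control plates; negative values indicate cell kill.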

HCT-116 = assay: Growth inhibition of human HCT116 cells assessed as cell growth at 10 uM after 48 hrs by sulforhodamine B assay; settings: HCT-116, 48 h, read-out: Activity; summary of the method: as §3
[1] = Growth inhibition of human HCC2998 cells assessed as cell growth at 10 uM after 48 hrs by sulforhodamine B assay; settings: HCC 2998, 48 h, read-out: Activity; summary of the method: as §3
HL-60(TB) = assay: Growth inhibition of human HL-60(TB) cells assessed as cell growth at 10 uM after 48 hrs by sulforhodamine B assay; settings: HL-60, 48 h, read-out: Activity
Summary of the method: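 NCI-60 single-dose screen run at 10 µM on HL-60(TB) suspension cells in RPMI 1640 with 5% FBS and 2 mM L-glutamine. Cells were preincubated for 24 h, with a time-zero plate fixed then. Exposure lasted 48 h at 37 °C. Settled cells were fixed with TCA (16% final), stained with SRB and read at 515 nm. Percent growth is relative to control and T0.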

A498 = assay: Growth inhibition of human A498 cells assessed as cell growth at 10 uM after 48 hrs by sulforhodamine B assay; settings: A498, 48 h, read-out: Activity; summary of the method: as §3

## CC(C)=CCC/C(C)=C/CC/C(C)=C/CC[C@]1(C)CCc2cc(O)c(C)c(C)c2O1 [GAMMA-TOCOTRIENOL]
UACC-257
  growth at 10 µM: 123%
SK-MEL-5
  growth at 10 µM: 99.1%
SK-MEL-28
  growth at 10 µM: 97.3%
MDA-MB-435
  growth at 10 µM: 102%
SNB-19
  growth at 10 µM: 114%
HCT-15
  growth at 10 µM: 102%
HCT-116
  growth at 10 µM: 109%
[1]
  growth at 10 µM: 115%
HL-60(TB)
  growth at 10 µM: 86.5%

## COc1ccc(CCN2COc3c(C)c(C)c4c(c3C2)CC[C@@](C)(CC/C=C(\C)CC/C=C(\C)CCC=C(C)C)O4)cc1OC
A498
  growth at 10 µM: 108%
UACC-257
  growth at 10 µM: 105%
SK-MEL-5
  growth at 10 µM: 107%
SK-MEL-28
  growth at 10 µM: 93.6%
MDA-MB-435
  growth at 10 µM: 90.7%
SNB-19
  growth at 10 µM: 104%
HCT-15
  growth at 10 µM: 102%
HCT-116
  growth at 10 µM: 91.9%
[1]
  growth at 10 µM: 70.5%
HL-60(TB)
  growth at 10 µM: 79.4%

## CC(C)=CCC/C(C)=C/CC/C(C)=C/CC[C@]1(C)CCc2c3c(c(C)c(C)c2O1)OCN(CCCCCCCCCCO)C3
UACC-257
  growth at 10 µM: 102%
SK-MEL-5
  growth at 10 µM: 95.6%
SK-MEL-28
  growth at 10 µM: 98.2%
MDA-MB-435
  growth at 10 µM: 98.3%
SNB-19
  growth at 10 µM: 95.7%
HCT-15
  growth at 10 µM: 91.1%
HCT-116
  growth at 10 µM: 78.4%
[1]
  growth at 10 µM: 97.9%
HL-60(TB)
  growth at 10 µM: 88%

## CC(C)=CCC/C(C)=C/CC/C(C)=C/CC[C@]1(C)CCc2c(CNCCc3ccc(O)cc3)c(O)c(C)c(C)c2O1
A498
  growth at 10 µM: 104%
UACC-257
  growth at 10 µM: 102%
SK-MEL-5
  growth at 10 µM: 111%
SK-MEL-28
  growth at 10 µM: 93.4%
MDA-MB-435
  growth at 10 µM: 81.3%
SNB-19
  growth at 10 µM: 99.8%
HCT-15
  growth at 10 µM: 106%
HCT-116
  growth at 10 µM: 61.4%
[1]
  growth at 10 µM: 57.7%
HL-60(TB)
  growth at 10 µM: 84%

## CC(C)=CCC/C(C)=C/CC/C(C)=C/CC[C@]1(C)CCc2c3c(cc(C)c2O1)OCN(CCCCCCCCCCCCO)C3
UACC-257
  growth at 10 µM: 64.3%
SK-MEL-5
  growth at 10 µM: 58.1%
SK-MEL-28
  growth at 10 µM: 75.3%
MDA-MB-435
  growth at 10 µM: 71.5%
SNB-19
  growth at 10 µM: 92.7%
HCT-15
  growth at 10 µM: 82.9%
HCT-116
  growth at 10 µM: 51.6%
[1]
  growth at 10 µM: 68.7%
HL-60(TB)
  growth at 10 µM: 27.6%

## CC(C)=CCC/C(C)=C/CC/C(C)=C/CC[C@]1(C)CCc2c3c(c(C)c(C)c2O1)OCN(CCCCCCCCCCCCO)C3
UACC-257
  growth at 10 µM: 104%
SK-MEL-5
  growth at 10 µM: 92.8%
SK-MEL-28
  growth at 10 µM: 110%
MDA-MB-435
  growth at 10 µM: 100%
SNB-19
  growth at 10 µM: 104%
HCT-15
  growth at 10 µM: 100%
HCT-116
  growth at 10 µM: 102%
[1]
  growth at 10 µM: 102%
HL-60(TB)
  growth at 10 µM: 95%

## CC(C)=CCC/C(C)=C/CC/C(C)=C/CC[C@]1(C)CCc2c3c(c(C)c(C)c2O1)OCN(CCc1ccc(O)cc1)C3
A498
  growth at 10 µM: 90.2%
UACC-257
  growth at 10 µM: 93.6%
SK-MEL-5
  growth at 10 µM: 115%
SK-MEL-28
  growth at 10 µM: 76.6%
MDA-MB-435
  growth at 10 µM: 54.5%
SNB-19
  growth at 10 µM: 94.1%
HCT-15
  growth at 10 µM: 102%
HCT-116
  growth at 10 µM: 37.7%
[1]
  growth at 10 µM: 23.3%
HL-60(TB)
  growth at 10 µM: 72.3%

## CC(C)=CCC/C(C)=C/CC/C(C)=C/CC[C@]1(C)CCc2c3c(cc(C)c2O1)OCN(CCCCCCCCCCO)C3
UACC-257
  growth at 10 µM: 81.4%
SK-MEL-5
  growth at 10 µM: 85.2%
SK-MEL-28
  growth at 10 µM: 99.9%
MDA-MB-435
  growth at 10 µM: 101%
SNB-19
  growth at 10 µM: 98.9%
HCT-15
  growth at 10 µM: 96.9%
HCT-116
  growth at 10 µM: 65.6%
[1]
  growth at 10 µM: 98.5%
HL-60(TB)
  growth at 10 µM: 62.7%

## COc1ccc(CCNCc2c(O)c(C)c(C)c3c2CC[C@@](C)(CC/C=C(\C)CC/C=C(\C)CCC=C(C)C)O3)cc1OC
A498
  growth at 10 µM: 107%
UACC-257
  growth at 10 µM: 107%
SK-MEL-5
  growth at 10 µM: 108%
SK-MEL-28
  growth at 10 µM: 92.6%
MDA-MB-435
  growth at 10 µM: 57.5%
SNB-19
  growth at 10 µM: 89.6%
HCT-15
  growth at 10 µM: 104%
HCT-116
  growth at 10 µM: 47.1%
[1]
  growth at 10 µM: -25.9%
HL-60(TB)
  growth at 10 µM: 77.7%
